From PubChem BioAssay
This is a sample that favours compounds with a hit; in the whole collection about 1.8% have one here.
UHRF1 binding = blocks human UHRF1 binding to methylated DNA; actives 0.75% (n = 370,000); UHRF1 binding to methylated oligo, TR-FRET; Q96T88; inhibition, % at 4.4 µM; in the data active = inhibition above about 21%;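 also: UHRF1 SRA domain binding a hemimethylated CpG hairpin DNA probe; 0% = median of test compound wells and 100% = reference inhibitor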
MBD2 DNA inh = blocks human MBD2 binding to methylated DNA | actives 0.31% (n = 370,000) | TR-FRET, MBD2 binding to methylated oligonucleotide | Q9UBB5 | inhibition, % at 4.4 µM | AID 686964; in the data active = inhibition above about 13%
Target sequence (Q9UBB5 whole entry, looked up): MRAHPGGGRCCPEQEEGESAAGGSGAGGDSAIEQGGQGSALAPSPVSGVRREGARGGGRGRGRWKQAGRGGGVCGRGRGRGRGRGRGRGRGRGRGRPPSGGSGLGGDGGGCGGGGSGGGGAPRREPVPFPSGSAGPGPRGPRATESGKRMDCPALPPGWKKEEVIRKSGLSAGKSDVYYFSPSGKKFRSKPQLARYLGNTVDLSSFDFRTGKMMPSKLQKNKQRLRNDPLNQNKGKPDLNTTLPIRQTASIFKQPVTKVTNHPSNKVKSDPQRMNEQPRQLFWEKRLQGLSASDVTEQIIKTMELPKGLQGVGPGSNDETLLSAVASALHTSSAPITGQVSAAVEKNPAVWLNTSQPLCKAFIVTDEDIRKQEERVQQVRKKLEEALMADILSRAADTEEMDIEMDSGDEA
TDP2 absorb = TDP2 (human) inhibition, absorbance primary screen | actives 0.34% (n = 370,000) | inhibition, % at 12.8 µM | O95551 | AID 720702 | recombinant TDP2, T5PNP hydrolysis, p-nitrophenol absorbance 415 nm;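 active = inhibition above the mean of all tested compounds plus 3 SD, set per campaign, cut at about 25% in these data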;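 also: 0% = DMSO with enzyme and 100% = buffer with substrate but no TDP2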
Target sequence (O95551 whole entry, looked up): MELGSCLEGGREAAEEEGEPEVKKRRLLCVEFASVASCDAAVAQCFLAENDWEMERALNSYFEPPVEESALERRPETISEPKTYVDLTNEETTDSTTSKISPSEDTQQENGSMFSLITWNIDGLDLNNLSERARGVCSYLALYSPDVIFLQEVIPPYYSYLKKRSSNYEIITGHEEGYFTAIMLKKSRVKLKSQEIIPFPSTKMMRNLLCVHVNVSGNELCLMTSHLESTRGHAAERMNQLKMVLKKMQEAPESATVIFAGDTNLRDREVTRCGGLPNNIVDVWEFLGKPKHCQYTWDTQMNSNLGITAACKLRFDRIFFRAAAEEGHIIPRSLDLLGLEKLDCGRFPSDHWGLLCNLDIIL
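Test system: human TDP2 enzyme; Input: 120 nM TDP2 per well; Buffer or medium: Mg2+-containing Tris-HCl buffer, pH 7.5; Reagent: 5 mM T5PNP; Dosing: 12.8 µM single point, 1% DMSO; Incubation: reaction 2 h, 37 °C; Detection: p-Nitrophenol epi absorbance; Read-out: % inhibition relative to enzyme-containing and enzyme-free wells; Replicates: single well per compound.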
Casp6 inh = caspase-6 (human) enzyme inhibition; P55212; purified caspase-6, Z-VEID-R110 cleavage fluorescence; inhibition, % at 12.5 µM; actives 0.53% (n = 350,000);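 active = mean inhibition across replicates at least about 35%, with every replicate also reaching that limit, limit read from the data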;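 also: 0% = median of neutral control wells and 100% = no fluorescence left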
NSD2 inh = NSD2 (human) methyltransferase inhibition; NSD2 peptide methylation, AlphaScreen, 120 min; inhibition, % at 12.5 µM; actives 0.54% (n = 310,000); in the data active = inhibition above about 50%
LEDGF integ inh = blocks HIV-1 LEDGF/p75-dependent DNA integration | actives 0.64% (n = 370,000) | inhibition, % at 3.7 µM | TR-FRET IN-LEDGF/p75 DNA integration, Eu/Cy5 | AID 743269;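 active = inhibition above the screen-wide mean plus 3 SD, cut at about 13% in these data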;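 also: signal is the Cy5 over europium emission ratio at 671 and 618 nm; 0% = plate median of compound wells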
UHRF1 DNA bind = UHRF1 methyl-oligo binding inhibition as MBD2 counter-screen | UHRF1 binding to methylated oligonucleotide, TR-FRET | inhibition, % at 4.4 µM | actives 25% (n = 1,000) | shares compounds with MBD2 DNA inh; in the data active = inhibition above about 21%;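 also: UHRF1 SRA domain binding a labeled hemimethylated CpG hairpin DNA; 0% = vehicle only and 100% = reference inhibitor with vehicle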
MBD2 confirm = MBD2-DBD methyl-DNA binding inhibition, TR-FRET confirmation | shares compounds with MBD2 DNA inh | inhibition, % at 4.4 µM | TR-FRET MBD2-DBD binding to methylated oligonucleotide | actives 26% (n = 1,000)
CASP1 counter = selectivity counter-screen: inhibitors of human caspase-1; shares compounds with Casp6 inh; purified caspase-1, Z-YVAD-R110 cleavage fluorescence; activity change, negative = inhibition, % at 35 µM; 100 tested, under 10 active; AID 743289;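 active = compounds lowering fluorescence whose fitted half-maximal concentration is no more than twice their top tested dose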
TDP2 inh conf = human TDP2 inhibition, confirmation | shares compounds with TDP2 absorb | recombinant human TDP2, absorbance read-out | inhibition, % at 12.8 µM | actives 22% (n = 1,100); in the data active = inhibition above about 25%;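 also: 0% = vehicle with enzyme and 100% = no enzyme buffer only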
IN multimer up = HIV-1 integrase multimerization activation, counter-screen; actives 17% (n = 2,000); shares compounds with LEDGF integ inh; AID 1053131; TR-FRET HIV-1 integrase multimerization, biochemical; activation, % at 7.7 µM; in the data active = activation above about 8.9%
TRFRET interf = optically interferes with TR-FRET readout in LEDGF counter-screen; shares compounds with LEDGF integ inh; TR-FRET optical interference counterscreen, HIV-1 IN multimerization; 2,000 tested, under 10 active; inhibition, % at 7.7 µM;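 active = inhibition above the mean over all tested compounds plus 3 SD, which no compound reached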;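 also: 0% = integrase with antibodies and DMSO and 100% = antibodies without integrase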
IN-LEDGF confirm = confirmation of HIV-1 LEDGF/p75-dependent integration inhibitors. inhibition, % at 3.7 µM. AID 1053136. shares compounds with LEDGF integ inh. TR-FRET LEDGF/p75-dependent HIV-1 integration, biochemical. actives 36% (n = 2,000)
Alpha artifact = interferes with AlphaScreen signal, flagging NSD2 false positives | actives 9.4% (n = 1,500) | AC35, µM (highest dose often 10 µM), for inactives: at the highest dose activity change, negative = signal loss | AID 1053174 | shares compounds with NSD2 inh | AlphaScreen artifact counterscreen, preloaded methylated H4 peptide; call rule not given here
Active calls of the source: *; · = not tested or not shown. Rule as the data show it, unless noted: active = inhibition above about 14%; inactive = the rest.

SMILES	UHRF1 binding	MBD2 DNA inh	TDP2 absorb	Casp6 inh	NSD2 inh	LEDGF integ inh	UHRF1 DNA bind	MBD2 confirm	IN multimer up	TRFRET interf	IN-LEDGF confirm	Alpha artifact	others
O=C(CCCN1C(=O)/C(=C/c2ccco2)SC1=S)Nc1cccc(C(=O)O)c1	76.0*	29.7*	20.2	55.3*	124.5*	46.1*	21.0*	2.8	3.4	-17.1	25.7*	-11.8%
NC(=S)NN=Cc1ccc(-c2ccc(S(=O)(=O)Nc3ncccn3)cc2)o1	47.4*	15.2*	5.2	37.9*	144.6*	14.8*	28.8*	9.2	7.0	-35.3	34.0*	-7.7%
COc1ccc(Br)cc1S(=O)(=O)NCc1ccccc1	-2.8	1.9	6.4	·	-4.5	1.7	·	·	·	·	·	·
COc1cccc(-n2c(SCC(=O)NCCc3ccccc3)nnc2-c2ccoc2C)c1	28.2*	17.4*	21.4	·	48.9	14.0*	3.0	4.1	-2.0	9.9	-7.3	·
Cc1nnsc1SCCNC(=O)c1c(F)cccc1F	4.3	-2.5	-8.0	·	36.0	-3.1	·	·	·	·	·	·
Cc1ccc(N2C(=O)C3C(C2=O)N2CCCN2C3c2ccccc2)cc1C (stereo not drawn)	-2.1	-1.7	6.8	3.3	5.7	3.5	·	·	·	·	·	·
O=S(=O)(O)c1cc(O)c2cc(Nc3ccccc3)ccc2c1	32.5*	26.3*	13.7	79.7*	104.5*	16.3*	31.1*	14.1*	40.6*	-145.4	43.6*	6.4µM*	CASP1 counter=13.4
COCC(=O)Nc1nc(-c2ccccc2)ns1	-1.0	0.5	9.1	·	0.6	-2.6	·	·	·	·	·	·
CCCN(C)C[C@H]1Oc2ncc(-c3ccccc3F)cc2C(=O)N([C@H](C)CO)C[C@@H]1C	·	·	·	-5.3	·	·	·	·	·	·	·	·
O=S(=O)(c1cc(O)ccc1O)c1cccc2c(S(=O)(=O)c3cc(O)ccc3O)cccc12	32.9*	20.3*	3.0	·	·	16.2*	36.9*	16.9*	21.6*	-109.0	41.4*	·
Cc1noc(C)c1S(=O)(=O)N(C)C[C@@H]1OCCCC[C@@H](C)Oc2ccc(NC(=O)Cc3ccccc3)cc2C(=O)N([C@@H](C)CO)C[C@H]1C	·	·	·	-2.8	·	·	·	·	·	·	·	·
O=C(CN1CCN(c2ccc(F)cc2)CC1)Nc1ccc(F)c(F)c1	17.8	4.1	-9.9	·	-0.3	2.6	·	·	·	·	·	·
NN1C(=O)/C(=C\c2ccco2)SC1=S	63.3*	17.4*	14.4	70.3*	-0.2	54.7*	3.1	0.4	3.3	-16.6	10.4	·
O=C(O)Cc1ccc(-n2cccc2)cc1	30.1*	13.5*	5.7	69.7*	116.8*	5.4	57.2*	27.9*	·	·	·	-3.8%	CASP1 counter=-0.8
COc1ccc(C2=C(N)c3ccccc3C2=O)cc1	·	·	·	·	6.9	·	·	·	·	·	·	·
COc1ccc([N+](=O)[O-])cc1NC(=O)CCS(=O)(=O)c1ccc(Br)cc1	9.5	0.8	-3.9	31.0	-0.3	-0.9	·	·	·	·	·	·	CASP1 counter=-1.6
C=CCN(CC=C)Cc1c(O)ccc2c1oc(=O)c1ccccc12	16.2	13.3*	-8.7	·	51.3*	0.2	-0.5	12.4	·	·	·	11.3%
c1coc(-c2nnc(-c3ccco3)nn2)c1	77.5*	33.3*	10.0	89.4*	139.8*	61.2*	77.2*	34.8*	11.5*	-57.8	85.8*	-5.7%
CC(C)CC#Cc1ccc2c(c1)O[C@@H](CN(C)C(=O)c1ccccn1)[C@@H](C)CN([C@@H](C)CO)S2(=O)=O	·	·	·	0.0	·	·	·	·	·	·	·	·
O=C(/C=C/c1cccs1)Nc1nc(-c2ccccc2)cs1	-1.0	-1.2	6.3	·	1.3	-0.8	·	·	·	·	·	·
O=C(O)c1ccc2nc(-c3ccco3)c(-c3ccco3)nc2c1	92.8*	69.0*	33.5*	71.6*	185.7*	86.2*	72.7*	22.8*	72.8*	-257.6	75.9*	-8.2%	TDP2 inh conf=18.1
CCCN1C[C@@H](C)[C@@H](OC)CN(C)C(=O)c2cc(NC(=O)c3cccc(F)c3)ccc2OC[C@H]1C	·	·	·	0.1	·	·	·	·	·	·	·	·
O=C(/C=C/c1ccco1)N(c1ccccn1)c1ccccn1	51.9*	23.4*	14.1	53.8*	76.6*	21.7*	57.4*	27.5*	7.9	-39.9	46.4*	-0.9%
C=CC(=O)N1C/C(=C/c2ccc(F)cc2)C(=O)/C(=C\c2ccc(F)cc2)C1	39.8*	14.7*	-14.0	77.7*	2.5	14.5*	24.9*	14.8*	10.8*	-54.4	17.7*	·
Cc1ccnc2nc(C(=O)OCC(=O)c3ccc(NC(=O)CC(C)C)cc3)nn12	2.4	1.6	-2.5	0.4	0.0	0.5	·	·	·	·	·	·
CCC1=NN2C(=N)/C(=C\c3ccc(SCc4ccco4)o3)C(=O)N=C2S1	56.5*	19.8*	6.0	·	103.3*	50.1*	19.8	3.9	5.0	-25.2	26.8*	-7.5%
O=C(/C=C/c1cccs1)Nc1scc(-c2ccccc2)c1C(=O)O	21.8*	14.1*	16.2	53.6*	·	23.4*	2.4	1.8	1.6	-7.8	35.3*	·
O=C(CCCN1C(=O)/C(=C\c2ccco2)SC1=S)Nc1ccc(O)cc1C(=O)O	93.1*	27.2*	29.1*	·	103.6*	63.1*	44.8*	16.4*	·	·	·	-14.0%	TDP2 inh conf=-7.6
O=C(/C=C/c1ccco1)NC(=S)Nc1ccc(C(=O)O)cc1	86.8*	48.2*	40.2*	43.8*	65.9*	62.9*	75.5*	30.4*	37.5*	-133.4	53.4*	-4.7%	TDP2 inh conf=19.6
Cc1nnc(NS(=O)(=O)c2ccc(N)cc2)s1	-3.8	0.1	7.1	5.2	·	-1.3	·	·	·	·	·	·
